Measured values from ChEMBL document CHEMBL1671716, “Antimicrobial susceptibility patterns for recent clinical isolates of anaerobic bacteria in South Korea” (2010).
Converted amounts (≈) assume the structure as drawn.

Columns and labels:
Bacteroides ovatus = assay: Antimicrobial activity against Bacteroides ovatus assessed as percent susceptible isolates after 48 hrs by agar dilution method; format: functional
Bacteroides fragilis [1] = assay: Antimicrobial activity against Bacteroides fragilis assessed as percent susceptible isolates after 48 hrs by agar dilution method; format: functional
Prevotella intermedia = assay: Antimicrobial activity against Prevotella intermedia assessed as percent resistant isolates after 48 hrs by agar dilution method; format: functional
In short: (§1)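 CLSI agar dilution on recent Korean clinical anaerobe isolates. Inoculum 10^5 CFU per spot by replicator. Plates incubated in an anaerobic chamber at 37°C for 48 h. For piperacillin plus tazobactam, tazobactam was held constant at 4 μg/ml. Resistance and susceptibility rates derived from MICs.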

[2] = system: Bifidobacterium adolescentis; assay: Antimicrobial activity against Bifidobacterium adolescentis assessed as percent resistant isolates after 48 hrs by agar dilution method; format: functional; in short: as §1
Bifidobacterium sp. = assay: Antimicrobial activity against Bifidobacterium sp. after 48 hrs by agar dilution method; format: functional
In short: (§2)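 MICs on clinical anaerobe isolates by the CLSI agar dilution method. Inoculum of 10^5 CFU applied with a Steers replicator. Plates incubated 48 h at 37°C in an anaerobic chamber.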

Prevotella bivia = assay: Antimicrobial activity against Prevotella bivia after 48 hrs by agar dilution method; format: functional
In short: (§3)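 CLSI agar dilution (M11-A7); inoculum 10^5 CFU applied by replicator; plates incubated anaerobically 48 h at 37°C. For piperacillin-tazobactam, tazobactam held constant at 4 μg/ml.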

[3] = system: Bifidobacterium adolescentis; assay: Antimicrobial activity against Bifidobacterium adolescentis after 48 hrs by agar dilution method; format: functional; in short: as §2
Fusobacterium mortiferum = assay: Antimicrobial activity against Fusobacterium mortiferum after 48 hrs by agar dilution method; format: functional; in short: as §3
Clostridioides difficile [4] = assay: Antimicrobial activity against Clostridium difficile assessed as percent resistant isolates after 48 hrs by agar dilution method; format: functional
Anaerococcus prevotii [5] = assay: Antimicrobial activity against Anaerococcus prevotii after 48 hrs by agar dilution method; format: functional; in short: as §2
Bacteroides caccae = assay: Antimicrobial activity against Bacteroides caccae assessed as percent resistant isolates after 48 hrs by agar dilution method; format: functional; in short: as §1
Prevotella buccae = assay: Antimicrobial activity against Prevotella buccae assessed as percent susceptible isolates after 48 hrs by agar dilution method; format: functional, Segatella buccae; in short: as §3
Actinomyces naeslundii = assay: Antimicrobial activity against Actinomyces naeslundii after 48 hrs by agar dilution method; format: functional; in short: as §2
Eubacterium sp. = assay: Antimicrobial activity against Eubacterium sp. assessed as percent susceptible isolates after 48 hrs by agar dilution method; format: functional; in short: as §3
Eggerthella lenta = assay: Antimicrobial activity against Eubacterium lentum after 48 hrs by agar dilution method; format: functional; in short: as §3
[6] = system: Parabacteroides distasonis; assay: Antimicrobial activity against Bacteroides distasonis after 48 hrs by agar dilution method; format: functional; in short: as §2
[7] = system: Bifidobacterium adolescentis; assay: Antimicrobial activity against Bifidobacterium adolescentis assessed as percent susceptible isolates after 48 hrs by agar dilution method; format: functional
Clostridium perfringens = assay: Antimicrobial activity against Clostridium perfringens after 48 hrs by agar dilution method; format: functional
Phocaeicola vulgatus = assay: Antimicrobial activity against Bacteroides vulgatus after 48 hrs by agar dilution method; format: functional; in short: as §2
[8] = system: Peptostreptococcus anaerobius; assay: Antimicrobial activity against Peptostreptococcus anaerobius assessed as percent susceptible isolates after 48 hrs by agar dilution method; format: functional; in short: as §1
Anaerococcus prevotii [9] = assay: Antimicrobial activity against Anaerococcus prevotii assessed as percent resistant isolates after 48 hrs by agar dilution method; format: functional; in short: as §1
Bacteroides fragilis [10] = assay: Antimicrobial activity against Bacteroides fragilis after 48 hrs by agar dilution method; format: functional; in short: as §2
Clostridioides difficile [11] = assay: Antimicrobial activity against Clostridium difficile after 48 hrs by agar dilution method; format: functional
[12] = system: Peptoniphilus asaccharolyticus; assay: Antimicrobial activity against Peptoniphilus asaccharolyticus assessed as percent susceptible isolates after 48 hrs by agar dilution method; format: functional; in short: as §3
Hoylesella oralis [13] = assay: Antimicrobial activity against Prevotella oralis assessed as percent resistant isolates after 48 hrs by agar dilution method; format: functional; in short: as §1
Schaalia odontolytica = assay: Antimicrobial activity against Actinomyces odontolyticus assessed as percent susceptible isolates after 48 hrs by agar dilution method; format: functional
Actinomyces israelii = assay: Antimicrobial activity against Actinomyces israelii assessed as percent resistant isolates after 48 hrs by agar dilution method; format: functional; in short: as §1
Hoylesella oralis [14] = assay: Antimicrobial activity against Prevotella oralis after 48 hrs by agar dilution method; format: functional; in short: as §3
[15] = system: Peptostreptococcus anaerobius; assay: Antimicrobial activity against Peptostreptococcus anaerobius after 48 hrs by agar dilution method; format: functional; in short: as §3

## C[C@@H](O)[C@H]1C(=O)N2C(C(=O)O)=C(SCCNC=N)C[C@H]12 [IMIPENEM ANHYDROUS]
Bacteroides ovatus
  Activity: 95%
Bacteroides fragilis [1]
  Activity: 98%
Prevotella intermedia
  Activity: 0%
[2]
  Activity: 15%
Bifidobacterium sp.
  MIC50: 0.06 µg/mL (≈ 0.2 µM)
  MIC90: 0.5 µg/mL (≈ 1.67 µM)
Prevotella bivia
  MIC50: 0.06 µg/mL (≈ 0.2 µM)
  MIC90: 0.5 µg/mL (≈ 1.67 µM)
[3]
  MIC50: 0.06 µg/mL (≈ 0.2 µM)
  MIC90: 0.5 µg/mL (≈ 1.67 µM)
Fusobacterium mortiferum
  MIC: 0.02 µg/mL (≈ 0.0668 µM)
Clostridioides difficile [4]
  Activity: 8%
Anaerococcus prevotii [5]
  MIC50: 0.06 µg/mL (≈ 0.2 µM)
  MIC90: 0.25 µg/mL (≈ 0.835 µM)
Bacteroides caccae
  Activity: 4%
Prevotella buccae
  Activity: 100%
Actinomyces naeslundii
  MIC50: 0.06 µg/mL (≈ 0.2 µM)
  MIC90: 0.5 µg/mL (≈ 1.67 µM)
Eubacterium sp.
  Activity: 100%
Eggerthella lenta
  MIC50: 0.06 µg/mL (≈ 0.2 µM)
  MIC90: 0.5 µg/mL (≈ 1.67 µM)
[6]
  MIC50: 0.5 µg/mL (≈ 1.67 µM)
  MIC90: 4 µg/mL (≈ 13.4 µM)
[7]
  Activity: 100%
Clostridium perfringens
  MIC50: 0.125 µg/mL (≈ 0.418 µM)
  MIC90: 0.125 µg/mL (≈ 0.418 µM)
Phocaeicola vulgatus
  MIC50: 0.5 µg/mL (≈ 1.67 µM)
  MIC90: 4 µg/mL (≈ 13.4 µM)
[8]
  Activity: 100%
Anaerococcus prevotii [9]
  Activity: 0%
Bacteroides fragilis [10]
  MIC50: 0.125 µg/mL (≈ 0.418 µM)
  MIC90: 1 µg/mL (≈ 3.34 µM)
Clostridioides difficile [11]
  MIC50: 4 µg/mL (≈ 13.4 µM)
  MIC90: 8 µg/mL (≈ 26.7 µM)
[12]
  Activity: 100%
Hoylesella oralis [13]
  Activity: 0%
Schaalia odontolytica
  Activity: 100%
Actinomyces israelii
  Activity: 0%
Hoylesella oralis [14]
  MIC50: 0.06 µg/mL (≈ 0.2 µM)
  MIC90: 0.5 µg/mL (≈ 1.67 µM)
[15]
  MIC50: 0.125 µg/mL (≈ 0.418 µM)
  MIC90: 2 µg/mL (≈ 6.68 µM)

## CCC[C@@H]1C[C@@H](C(=O)N[C@@H]([C@H]2O[C@H](SC)[C@H](O)[C@@H](O)[C@H]2O)[C@H](C)Cl)N(C)C1 [CLINDAMYCIN]
Bacteroides ovatus
  Activity: 16%
Bacteroides fragilis [1]
  Activity: 67%
Prevotella intermedia
  Activity: 0%
[2]
  Activity: 8%
Bifidobacterium sp.
  MIC: 0.06 µg/mL (≈ 0.141 µM)
  MIC50: 0.06 µg/mL (≈ 0.141 µM)
  MIC90: > 128 µg/mL
Prevotella bivia
  MIC50: ≤ 0.06 µg/mL
  MIC90: 128 µg/mL (≈ 301 µM)
[3]
  MIC: 0.06 µg/mL (≈ 0.141 µM)
  MIC50: 0.06 µg/mL (≈ 0.141 µM)
  MIC90: > 128 µg/mL
Fusobacterium mortiferum
  MIC: 0.06 µg/mL (≈ 0.141 µM)
Clostridioides difficile [4]
  Activity: 83%
Anaerococcus prevotii [5]
  MIC50: 2 µg/mL (≈ 4.71 µM)
  MIC90: 128 µg/mL (≈ 301 µM)
Bacteroides caccae
  Activity: 68%
Prevotella buccae
  Activity: 50%
Actinomyces naeslundii
  MIC: 0.06 µg/mL (≈ 0.141 µM)
  MIC50: 0.06 µg/mL (≈ 0.141 µM)
  MIC90: > 128 µg/mL
Eubacterium sp.
  Activity: 85%
Eggerthella lenta
  MIC: 0.06 µg/mL (≈ 0.141 µM)
  MIC50: 0.06 µg/mL (≈ 0.141 µM)
  MIC90: > 128 µg/mL
[6]
  MIC50: > 128 µg/mL
  MIC90: > 128 µg/mL
[7]
  Activity: 85%
Clostridium perfringens
  MIC50: 2 µg/mL (≈ 4.71 µM)
  MIC90: 4 µg/mL (≈ 9.41 µM)
Phocaeicola vulgatus
  MIC50: > 128 µg/mL
  MIC90: > 128 µg/mL
[8]
  Activity: 77%
Anaerococcus prevotii [9]
  Activity: 40%
Bacteroides fragilis [10]
  MIC50: 0.5 µg/mL (≈ 1.18 µM)
  MIC90: > 128 µg/mL
Clostridioides difficile [11]
  MIC50: 64 µg/mL (≈ 151 µM)
  MIC90: 128 µg/mL (≈ 301 µM)
[12]
  Activity: 67%
Schaalia odontolytica
  Activity: 85%
Actinomyces israelii
  Activity: 15%
Hoylesella oralis [14]
  MIC50: ≤ 0.06 µg/mL
  MIC90: 128 µg/mL (≈ 301 µM)
[15]
  MIC50: 0.125 µg/mL (≈ 0.294 µM)
  MIC90: 64 µg/mL (≈ 151 µM)

## Cc1ncc([N+](=O)[O-])n1CCO [METRONIDAZOLE]
Bacteroides ovatus
  Activity: 100%
Bacteroides fragilis [1]
  Activity: 100%
Prevotella intermedia
  Activity: 0%
Bifidobacterium sp.
  MIC50: 16 µg/mL (≈ 93.5 µM)
  MIC90: > 128 µg/mL
Prevotella bivia
  MIC50: 4 µg/mL (≈ 23.4 µM)
  MIC90: 8 µg/mL (≈ 46.7 µM)
[3]
  MIC50: 16 µg/mL (≈ 93.5 µM)
  MIC90: > 128 µg/mL
Fusobacterium mortiferum
  MIC: 0.13 µg/mL (≈ 0.76 µM)
Clostridioides difficile [4]
  Activity: 0%
Anaerococcus prevotii [5]
  MIC50: 1 µg/mL (≈ 5.84 µM)
  MIC90: 1 µg/mL (≈ 5.84 µM)
Bacteroides caccae
  Activity: 0%
Prevotella buccae
  Activity: 100%
Actinomyces naeslundii
  MIC50: 16 µg/mL (≈ 93.5 µM)
  MIC90: > 128 µg/mL
Eubacterium sp.
  Activity: 46%
Eggerthella lenta
  MIC50: 16 µg/mL (≈ 93.5 µM)
  MIC90: > 128 µg/mL
[6]
  MIC50: 2 µg/mL (≈ 11.7 µM)
  MIC90: 2 µg/mL (≈ 11.7 µM)
[7]
  Activity: 46%
Clostridium perfringens
  MIC: 0.02 µg/mL (≈ 0.117 µM)
  MIC50: 0.03 µg/mL (≈ 0.175 µM)
  MIC90: 0.06 µg/mL (≈ 0.351 µM)
Phocaeicola vulgatus
  MIC50: 2 µg/mL (≈ 11.7 µM)
  MIC90: 2 µg/mL (≈ 11.7 µM)
[8]
  Activity: 100%
Anaerococcus prevotii [9]
  Activity: 0%
Bacteroides fragilis [10]
  MIC50: 2 µg/mL (≈ 11.7 µM)
  MIC90: 2 µg/mL (≈ 11.7 µM)
Clostridioides difficile [11]
  MIC50: 1 µg/mL (≈ 5.84 µM)
  MIC90: 1 µg/mL (≈ 5.84 µM)
[12]
  Activity: 100%
Hoylesella oralis [13]
  Activity: 0%
Schaalia odontolytica
  Activity: 46%
Hoylesella oralis [14]
  MIC50: 4 µg/mL (≈ 23.4 µM)
  MIC90: 8 µg/mL (≈ 46.7 µM)
[15]
  MIC50: 0.5 µg/mL (≈ 2.92 µM)
  MIC90: 1 µg/mL (≈ 5.84 µM)
